Bioassay records from PubChem.
In the library only some 4% were active in any assay of this set; here they are far more common.
CHO parental Ca: counter-screen for OX1R antagonists: effect in parental CHO cells | parental CHO-K1, ATP-induced calcium, Fluo-8 fluorescence | inhibition, % at 5.6 µM | 0.63% of 330,000 active | AID 463079;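 active = inhibition above that plate's mean sample inhibition plus 3 SD, cut at about 26% in these data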;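 also: 0% = ATP-challenged DMSO wells and 100% = DMSO wells without ATP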
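Measured by: calcium-sensitive Fluo-8 fluorescence / Test system: CHO parental line / Controls: ATP-challenged DMSO wells low, unchallenged DMSO wells high / Measure: % inhibition / Compound: single nominal dose of 5.6 µM per compound / Replicates: single well per compound, no replicates / Reagent: ATP as calcium-mobilizing challenge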
OX1R antag-1: antagonists of human orexin 1 receptor. inhibition, % at 5 µM. 0.43% of 330,000 active. O43613. CHO/OX1R cells, Fluo-8 calcium fluorescence, orexin A. AID 434989;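 active = inhibition above its plate's threshold, mean inhibition of all tested compounds on the plate plus 3 SD, cut at about 37% in these data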;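 also: 0% = orexin A challenge wells and 100% = SB-334867-A antagonist wells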
TAAR1 ag: human TAAR1 agonism; Q96RJ0; CHO RD-HGA16 TAAR1, Fluo-8 calcium fluorescence; vehicle wells 0%, saturating PEA agonist 100%; activation, % at 3 µM; 0.99% of 360,000 active;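 active = activation above the mean activation of all test compounds in the run plus 3 SD, cut at about 38% in these data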
Target sequence (Q96RJ0 whole entry, looked up): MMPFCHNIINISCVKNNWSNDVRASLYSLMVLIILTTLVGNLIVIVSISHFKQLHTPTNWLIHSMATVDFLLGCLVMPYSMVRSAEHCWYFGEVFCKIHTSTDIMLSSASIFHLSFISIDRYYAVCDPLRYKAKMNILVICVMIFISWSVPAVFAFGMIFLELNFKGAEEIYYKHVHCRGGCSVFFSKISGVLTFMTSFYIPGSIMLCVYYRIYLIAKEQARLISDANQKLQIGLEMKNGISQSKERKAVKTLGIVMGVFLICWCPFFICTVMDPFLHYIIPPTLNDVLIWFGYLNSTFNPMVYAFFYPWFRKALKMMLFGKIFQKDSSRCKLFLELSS
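Test system: RD-HGA16 (CHO) cells co-expressing Gα16 and hTAAR1 | Doses: Single dose, 3 µM | Schedule: 17-24 h seeding, 75 min 37 °C dye, 30 min RT | Evaluation: % activation from peak over basal fluorescence ratio, DMSO-to-PEA scaled | Technique: Kinetic Fluo-8 calcium fluorescence | Benchmarks: Low control DMSO, high control PEA (EC100)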
OX1R antag-2: OX1R (human) antagonism. O43613. OX1R-expressing cells, FRET antagonist read-out. inhibition, % at 6.6 µM. 1.8% of 330,000 active; in the data active = inhibition mostly above about 38%, no sharp cut-off; inactive = mostly below about 40%;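 also: 0% = agonist challenge alone and 100% = reference antagonist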
TAAR1 antagonist: antagonists of human TAAR1. CHO RD-HGA16 TAAR1, Fluo-8 calcium fluorescence, antagonist. inhibition, % at 3 µM. 1.5% of 360,000 active. Q96RJ0;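 active = inhibition above a per-plate cutoff, the mean inhibition of test compounds on that plate plus 3 SD, cut at about 49% in these data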;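 also: 0% = DMSO plus EC80 beta-PEA response and 100% = DMSO alone without agonist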
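Material: CHO RD-HGA16 cells bearing hTAAR1; compound dosing: one-point dosing, 3 µM nominal final; schedule: dye loading 75 min at 37 °C, then 30 min room temperature; measured by: calcium fluorescence with Fluo-8; control set: vehicle and agonist controls; replication: n of 1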
The depositor's hits bear a star; . = no result given.

SMILES	CHO parental Ca	OX1R antag-1	TAAR1 ag	OX1R antag-2	TAAR1 antagonist
O=S(=O)(c1cccs1)N1CCN(CC(O)COc2cc(Cl)ccc2Cl)CC1 (stereo not drawn)	69*	74*	17	75*	31
Cc1ccc(-c2nc3c4ccccc4ccn3c2CC2CCCCC2)cc1	.	.	-1	.	-23
COc1ccc(-c2sc3ccccc3c2C#CCO)cc1	-14	-17	-2	50	-9
Cc1ccc(S(=O)(=O)N2[C@@H](c3ccc(Cl)cc3)C(C(=O)O)=CC[C@H]2c2ccc(Cl)cc2)cc1	2	12	2	58*	55*
CCC(=O)c1cn(CC(=O)Nc2ccc(F)cc2)c2ccccc12	.	.	4	.	-16
COC(=O)C[C@H]1N(S(=O)(=O)c2ccc(C)cc2)C(C(C)C)CC1(C(=O)OC)C(=O)OC (stereo partly drawn)	.	.	3	.	-5
COc1ccc(CCNC(=O)CCNS(=O)(=O)c2cccc3nsnc23)cc1OC	-18	-16	16	61*	-6
COc1cc(OC)c(N(C)S(=O)(=O)c2cccc(C(=O)Nc3nc(C)cs3)c2)cc1Cl	-13	11	8	14	51*
CN(C)C(=O)c1cn(-c2ccccc2)nc1-c1cccs1	-14	-7	9	5	5
CCOc1cc(N(CC)CC)ccc1/C=C(/C#N)c1nc2ccccc2[nH]1	70*	109*	48*	71*	92*
Cc1[nH]c2ccccc2c1/C=N/NC(=O)c1cc(C(C)C)[nH]n1	-8	1	3	44*	18
COc1ccnc(Oc2cccc(C(F)(F)F)c2)c1C(=O)N/C=N/OCc1ccccc1F	-19	-9	19	12	54*
CCc1cc(=O)oc2cc(C)cc(OCC(=O)NCCCN3CCOCC3)c12	-6	9	0	0	-19
Cc1ccc2nc(C)c3c(c2c1)COC3	-11	4	-1	-3	-9
OCCCc1nc2n(n1)C(c1cccs1)C=C(c1ccc(Br)cc1)N2 (stereo not drawn)	39*	30	.	17	.
CCCC(C(=O)Nc1ccc(S(=O)(=O)N2CCCC2)cc1)c1ccccc1 (stereo not drawn)	-2	1	41*	-4	26
CCOc1ccc(S(=O)(=O)N2CCN(c3ccc(C)cc3C)CC2)cc1	27*	-18	7	9	18
O=C(CCCN1C(=O)/C(=C/c2ccc(F)cc2)SC1=S)NC1CCS(=O)(=O)C1 (stereo not drawn)	82*	-6	7	18	5
COC(=O)c1ccccc1NC(=O)c1ccccc1SC	-35	-20	0	15	-6
CC(C)CNC(=O)COC(=O)c1c2c(nc3ccccc13)/C(=C\c1cccs1)CC2	.	.	0	.	50*
COc1cccc(/C=N/Nc2nnc(C)n2N)c1O	-1	5	-2	71*	-11
COc1ccc(-c2cccc(N3CCN(c4ccccn4)CC3)n2)cc1OC	.	.	5	.	43
Cc1cc(NC(=O)NC(=O)c2ccccc2NC(=O)C(C)N)ccc1Oc1ncc(Br)cn1 (stereo not drawn)	.	.	43*	.	-7
CN(Cc1ccccc1)C(=O)COC(=O)c1cc2ccccc2oc1=O	-20	-16	-2	28*	-9
Cc1ccc(C(=O)NCC(c2ccco2)N2CCCCC2)s1 (stereo not drawn)	-6	-4	1	-9	3
SMILES	CHO parental Ca	OX1R antag-1	TAAR1 ag	OX1R antag-2	TAAR1 antagonist
CCc1ccc(N=Nc2ccc(O)c3[nH]cnc23)cc1	30	47*	12	-1	46
N#CC(C#N)=C1C=C2C=C(N3CCCCC3)CCC2CC1 (stereo not drawn)	101*	106*	.	42	.
CC(=O)N(C)c1ccc(NC(=O)Nc2ccc(C)c(C)c2)cc1	-3	-5	34	11	58*
CC1(NC(=O)Cc2csc(-c3cccc(Cl)c3)n2)CCS(=O)(=O)C1 (stereo not drawn)	-1	-11	1	4	-25
Cc1cc(C(=O)NCCc2ccc(Cl)cc2)c2ccccc2n1	-15	16	1	50*	-1
CC(=O)Nc1ccc(S(=O)(=O)N(C)CC(=O)OCC(=O)NCc2ccco2)cc1	-2	-16	3	5	4
O=C(N/N=C/c1ccc(-c2ccc([N+](=O)[O-])cc2)o1)c1cccnc1	-28	-16	7	30	-20
Cc1onc(-c2ccccc2)c1C(=O)N1CCN(C(=O)C(=O)c2cccc(C(F)(F)F)c2)CC1	.	.	4	.	9
